This excerpt belongs to a sample that is enriched for hits.
GSK3A inh: blockers of GSK3A enzyme activity – biochemical, luminescence, cell-free homogeneous, HTS, primary screen; hit rate 0.1% among 320,000; inhibition, % at 10 µM; GSK-3 alpha kinase, ADP-Glo luminescence, 60 min;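 active = more than half of replicates show inhibition above 20%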;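 note: GST-tagged GSK-3 alpha with peptide substrate and 25 µM ATP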
Target sequence (P49840 whole entry, looked up): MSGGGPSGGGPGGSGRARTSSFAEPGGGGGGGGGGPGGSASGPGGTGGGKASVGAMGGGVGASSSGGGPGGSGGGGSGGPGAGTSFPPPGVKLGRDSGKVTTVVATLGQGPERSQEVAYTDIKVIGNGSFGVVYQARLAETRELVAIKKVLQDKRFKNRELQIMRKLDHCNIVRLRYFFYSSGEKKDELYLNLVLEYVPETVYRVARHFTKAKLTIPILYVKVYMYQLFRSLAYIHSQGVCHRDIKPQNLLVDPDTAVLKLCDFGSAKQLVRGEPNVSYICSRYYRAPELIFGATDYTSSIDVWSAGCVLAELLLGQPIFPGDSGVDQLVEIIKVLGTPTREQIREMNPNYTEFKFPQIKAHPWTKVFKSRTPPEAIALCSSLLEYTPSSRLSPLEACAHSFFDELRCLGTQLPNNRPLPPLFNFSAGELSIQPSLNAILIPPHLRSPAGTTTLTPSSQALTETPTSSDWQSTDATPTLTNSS
DYRK1A inh: rat Dyrk1A kinase inhibitors, primary screen, biochemical, single point, plate reader; Dual specificity tyrosine-phosphorylation-regulated kinase 1A (Rattus norvegicus), Q63470; ADP-Glo luminescence, NFATc1 peptide; inhibition, % at 12.5 µM; hit rate 0.43% among 310,000; AID 504441, 2011; in the data active = inhibition above about 50%
STK33 kinase inh: inhibitors of purified STK33 kinase, primary screen, biochemical, ADP-Glo luminescence, homogeneous, cell-free; Serine/threonine-protein kinase 33 (Homo sapiens), Q9BYT3; AID 2661, 2010; hit rate 0.073% among 320,000; MBP phosphorylation; inhibition, % at 10 µM;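 active = inhibition at or above 25%, using the most active replicate where run in duplicate; inactive = inhibition below 25%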
GSK3B inh: human GSK3beta kinase inhibitors, primary screen, biochemical, cell-free homogeneous, HTS. Glycogen synthase kinase-3 beta (Homo sapiens), P49841. GST-GSK3beta kinase, ADP-Glo luminescence, 60 min; active compounds read low. activity score (negative = inhibition), % at 10 µM. hit rate 0.038% among 300,000. AID 2097, 2009;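 active = more than half of replicate wells score below -50%, meaning over 50% inhibition versus plate controls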
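Test system: GST-tagged human GSK3beta kinase, cell-free; evaluation: activity score scaled between in-plate DMSO and GW8510 controls; measured by: ADP-Glo luminescence; incubation: 60 min reaction, RT; benchmarks: DMSO and 20 µM GW8510; reagent: peptide substrate plus 25 µM ATP (final); medium: Tris/MgCl2 kinase buffer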
Dyrk1A artifact: ADP-Glo luciferase interference without Dyrk1A, dose response, artefact control for Dyrk1A inhibitor project, biochemical, luminescence, cherry-pick, set 02; shares compounds with DYRK1A inh; ADP-Glo luciferase artifact assay, no Dyrk1A; AC50, µM (doses to about 12 µM); 1,300 tested, under 10 active; AID 588348, 2011;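 active = fitted half-maximal dose AC50 no more than ten times the top valid tested dose, with luminescence dropping as dose rises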
A number is an active result; – = inactive; · = not tested or not shown.

SMILES	GSK3A inh	DYRK1A inh	STK33 kinase inh	GSK3B inh	others
CCOc1ccc(-c2nc(CCl)cs2)cc1OC	–	–	–	–
Cc1ccccc1CNC(=O)CCC(=O)N1CCOc2ccc(Cl)cc21	–	–	–	–
COc1ccc(N=Nc2c(C)n[nH]c2C)cc1	–	52	–	–	Dyrk1A artifact=–
CCN(CC)C(=S)Sc1c(-c2ccccc2)c2cc(Cl)ccc2[nH]c1=O	·	–	–	–
Cn1c(=O)c2[nH]c(CCCC(=O)O)nc2n(Cc2ccccc2)c1=S	84	–	–	-51
Cc1cccc(NC(=S)NN2CCN(C)CC2)c1	–	54	–	–	Dyrk1A artifact=–
CCOc1ccc(N2C(=O)C3Sc4[nH]c(=O)sc4C(c4ccc(OC)c(OC)c4)C3C2=O)cc1 (stereo unspecified)	–	–	–	–
COc1cccc(Cn2nnc(C(=O)NCCc3ccc(Cl)cc3)c2N)c1	–	56	–	–	Dyrk1A artifact=–
Oc1ccc(Nc2nc(-c3ccccc3O)nc3ccccc23)cc1	–	–	49	–
CSc1ccc(Cn2nnc(C(=O)NCc3ccccc3)c2N)cc1	–	–	–	–
C[C@H](NC(=O)c1ccco1)C(=O)N1CCN(c2ccc(C(F)(F)F)cn2)CC1	–	–	–	·
COCCCNC1=C(Cl)C(=O)c2ccccc2C1=O	–	·	–	–
CN(C)/C=C/C(=O)c1ccc2noc(-c3cccc(F)c3)c2c1	–	–	35	–
O=C(CCC(=O)N1CCN(c2cccc(Cl)c2)CC1)c1cccs1	–	–	–	–
OCCN1CCN(c2nc(-c3ccccc3O)nc3ccccc23)CC1	–	–	40	–
Cn1c2ccccc2c2cc(/C=N/NC(=O)c3cc(O)ccc3O)ccc21	–	61	–	–	Dyrk1A artifact=–
Cc1cc2c(ccc3[nH]onc32)n1	–	51	–	–	Dyrk1A artifact=–
CC(=O)c1ccc2noc(-c3ccc(F)cc3)c2c1	–	–	–	–
O=S(=O)(Nc1c(S(=O)(=O)c2ccccc2)c2nc3ccccc3nc2n1C1CCCCC1)c1ccccc1	–	75	–	–	Dyrk1A artifact=–
CCC(Oc1ccccc1)C(=O)Nc1ncc([N+](=O)[O-])s1 (stereo unspecified)	–	–	–	–
Fc1cccc(Nc2nc(-c3ccncc3)nc3ccccc23)c1	–	–	–	-75
COc1cccc(NC(=O)c2ccncc2)c1	–	–	–	–
COCCCNc1nc(N)c([N+](=O)[O-])c(NCc2ccccc2)n1	–	–	–	–
Nc1c(C(=O)NCc2ccccc2)nnn1Cc1ccccc1	–	60	–	–	Dyrk1A artifact=–
Cc1cc(N2CCN(C)CC2)nc2ccc(NC(=O)c3ccc(Br)o3)cc12	–	–	34	–
SMILES	GSK3A inh	DYRK1A inh	STK33 kinase inh	GSK3B inh	others
NS(=O)(=O)c1ccc(CCNC(=O)CCCOc2ccccc2)cc1	–	–	–	–
COc1cccc(C(=O)Nc2ccc(F)cc2F)c1	–	–	–	–
Cc1ccc(-c2nc(Nc3cccc(O)c3)c3ccccc3n2)cc1	–	64	–	–
O=C1CC(c2ccc(S(=O)(=O)NC3CC3)cc2)CN1 (stereo unspecified)	–	58	–	–	Dyrk1A artifact=–
NS(=O)(=O)c1ccc(N=Nc2c(O)c(C(=O)O)cc3ccccc23)cc1	–	54	–	–	Dyrk1A artifact=–
CS(=O)(=O)c1ccc(-c2cn3cc(C(=O)O)ccc3n2)cc1	–	77	–	–	Dyrk1A artifact=–
CCCCC(=O)Nc1cccc(NC(=O)c2cccnc2Cl)c1	–	·	–	–
Cn1c(SCc2ccc(C(C)(C)C)cc2)nnc1C1COc2ccccc2O1 (stereo unspecified)	–	·	–	–
CCOc1ccc(C2CC(c3cccc(OC)c3)Nc3nc(N)nn32)cc1 (stereo unspecified)	·	58	–	–	Dyrk1A artifact=–
N#CC(C#N)=C1C=CC=CN1/C(=C\c1ccco1)C(=O)c1ccccc1	–	63	–	·	Dyrk1A artifact=–
CCOC(=O)C1(CC)NC(c2ccc(OC)cc2OC)C2C(=O)N(C)C(=O)C21 (stereo unspecified)	–	·	–	–
CCCNC(=O)c1sc2c(c1C(=O)Nc1ccccn1)CCCC2	–	·	–	–
Cc1onc(-c2ccccc2)c1-c1nnc(COC(=O)c2ccc(O)cc2)o1	·	–	·	·
O=C(O)c1ccc(-n2cc(-c3cc4ccccc4oc3=O)[nH]c2=S)cc1	·	67	·	·	Dyrk1A artifact=–
CN1CCN(c2nc(-c3ccccc3O)nc3ccccc23)CC1	–	–	32	–
Cc1ccc(-c2cc(O)cc3sc(=O)oc23)cc1C	·	54	–	–	Dyrk1A artifact=–
CC(=O)Oc1ccc2occ(C(=O)c3ccccc3)c2c1	–	·	–	–
C=CCNc1nc(N)c(C(=O)c2ccc3c(c2)OCO3)s1	79	–	–	·
CCN1CCN(c2nc(-c3ccccc3Cl)nc3ccccc23)CC1	–	–	–	–
Oc1ccc(C2=Nn3c(nnc3-c3ccco3)SC2)cc1O	·	79	–	–	Dyrk1A artifact=–
N#CCCn1cc(/C=N/O)c(-c2ccccc2)n1	–	–	–	·
Clc1c(Cl)c(Cl)c2n[nH]nc2c1Cl	–	80	–	–	Dyrk1A artifact=–
O=C1c2ccccc2C(=O)c2c(O)c(O)cc(O)c21	·	–	·	·
CC(C)c1cc(NCCCN2CCOCC2)n2c(nc3ccccc32)c1C#N	–	–	–	–
O=C(COC(=O)c1cc[n+]([O-])cc1)Nc1ccc([N+](=O)[O-])cc1	–	–	–	–
SMILES	GSK3A inh	DYRK1A inh	STK33 kinase inh	GSK3B inh	others
CCOc1ccc(S(=O)(=O)N2CCC(C(=O)NCc3ccccc3CN3CCCC3)CC2)cc1	–	–	–	·
COc1nc(C)ccc1-c1noc(-c2ccccn2)n1	–	57	–	–	Dyrk1A artifact=–
N#Cc1c(-c2ccccc2Cl)c2c([nH]c1=O)-c1ccccc1OC2	55	–	–	–
COc1cccc(C2CC(c3ccc(C)cc3)n3nc(N)nc3N2)c1 (stereo unspecified)	–	–	–	–
Clc1cccc(Cc2ccc(Cl)nn2)c1	–	–	–	–
O=C(COC(=O)/C=C/c1ccc(OC(F)F)cc1)NC1CCCCCCC1	–	–	–	–
O=C(O)COc1ccc2occ(C(=O)c3ccccc3)c2c1	83	66	–	–	Dyrk1A artifact=–
COc1cccc(NC(=O)c2sc(NC(=O)c3ccncc3)nc2C)c1	–	54	–	–	Dyrk1A artifact=–
COc1cccc(CNC(=O)CCNS(=O)(=O)c2ccc(C)cc2)c1	–	–	–	–
